Data reported in PMC6606825 (Journal of Ginseng Research, 2018).

Test: Pharmacokinetics of CK and its metabolite 20
Format: in vivo, healthy Chinese volunteers
Outline: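 Healthy adults given one oral tablet dose fasting (overnight, or 10 h in a crossover food-effect arm); 30 subjects from the 100/200/400 mg groups were pooled with 24 from 200 mg fasting periods. Plasma was stored at −70°C, extracted with MTBE plus internal standards and assayed by LC-MS/MS. Cmax was observed and AUClast calculated by linear trapezoid, each divided by dose. The metabolite/parent ratio was also calculated. Genotyping used Sequenom MassARRAY, and log-transformed values were compared by one-way ANOVA.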

[1] = ABCC4 rs2274406 TT (first line), mean (SD)
[2] = ABCC4 rs2274406 TT (third line), mean (SD)
[3] = ABCG2 rs2054576 AA (first line), mean (SD)
[4] = ABCG2 rs2054576 AA (third line), mean (SD)

- Ratio 20(S)-PPD/CK AUClast/D (ABCC4 rs1151471 TT, mean (SD)): 2.12 (2.57) %
- Ratio 20(S)-PPD/CK Cmax/D (ABCC4 rs1151471 TT, mean (SD)): 0.52 (0.50) %
- 20(S)-PPD AUClast/D (ABCC4 rs1189437 GG, n = 1): 3.78 (−)
- 20(S)-PPD Cmax/D (ABCC4 rs1189437 GG, n = 1): 0.11 (−)
- Ratio 20(S)-PPD/CK AUClast/D (ABCC4 rs1189437 GG, n = 1): 31.18 (−) %
- Ratio 20(S)-PPD/CK Cmax/D (ABCC4 rs1189437 GG, n = 1): 6.05 (−) %
- 20(S)-PPD AUClast/D (ABCC4 rs1189437 GT, mean (SD)): 1.25 (0.80)
- 20(S)-PPD Cmax/D (ABCC4 rs1189437 GT, mean (SD)): 0.05 (0.03)
- Ratio 20(S)-PPD/CK AUClast/D (ABCC4 rs1189437 GT, mean (SD)): 7.87 (7.32) %
- Ratio 20(S)-PPD/CK Cmax/D (ABCC4 rs1189437 GT, mean (SD)): 2.35 (2.55) %
- 20(S)-PPD AUClast/D (ABCC4 rs1189437 TT, mean (SD)): 0.54 (0.49)
- 20(S)-PPD Cmax/D (ABCC4 rs1189437 TT, mean (SD)): 0.02 (0.02)
- Ratio 20(S)-PPD/CK AUClast/D (ABCC4 rs1189437 TT, mean (SD)): 2.03 (2.50) %
- Ratio 20(S)-PPD/CK Cmax/D (ABCC4 rs1189437 TT, mean (SD)): 0.50 (0.49) %
- 20(S)-PPD AUClast/D (ABCC4 rs1751034 TC, mean (SD)): 1.51 (1.01)
- 20(S)-PPD Cmax/D (ABCC4 rs1751034 TC, mean (SD)): 0.05 (0.04)
- Ratio 20(S)-PPD/CK Cmax/D (ABCC4 rs1751034 TC, mean (SD)): 2.88 (2.68) %
- 20(S)-PPD AUClast/D (ABCC4 rs1751034 TT, mean (SD)): 0.59 (0.51)
- 20(S)-PPD Cmax/D (ABCC4 rs1751034 TT, mean (SD)): 0.02 (0.02)
- Ratio 20(S)-PPD/CK AUClast/D (ABCC4 rs1751034 TT, mean (SD)): 2.17 (2.45) %
- Ratio 20(S)-PPD/CK Cmax/D (ABCC4 rs1751034 TT, mean (SD)): 0.55 (0.50) %
- 20(S)-PPD AUClast/D (ABCC4 rs2274406 CT, mean (SD)): 0.77 (0.73)
- 20(S)-PPD Cmax/D (ABCC4 rs2274406 CT, mean (SD)): 0.03 (0.03)
- Ratio 20(S)-PPD/CK AUClast/D (ABCC4 rs2274406 CT, mean (SD)): 3.81 (4.77) %
- Ratio 20(S)-PPD/CK Cmax/D (ABCC4 rs2274406 CT, mean (SD)): 1.15 (1.88) %
- 20(S)-PPD AUClast/D [1]: 0.78 (0.55)
- 20(S)-PPD Cmax/D [1]: 0.03 (0.03)
- Ratio 20(S)-PPD/CK AUClast/D [1]: 2.75 (2.87) %
- Ratio 20(S)-PPD/CK Cmax/D [1]: 0.63 (0.46) %
- 20(S)-PPD AUClast/D [2]: 0.97 (1.01)
- 20(S)-PPD Cmax/D [2]: 0.03 (0.03)
- Ratio 20(S)-PPD/CK AUClast/D [2]: 6.34 (9.72) %
- Ratio 20(S)-PPD/CK Cmax/D [2]: 1.49 (1.93) %
- 20(S)-PPD AUClast/D (ABCC4 rs2274407 CA, mean (SD)): 0.70 (0.61)
- 20(S)-PPD Cmax/D (ABCC4 rs2274407 CA, mean (SD)): 0.03 (0.02)
- Ratio 20(S)-PPD/CK AUClast/D (ABCC4 rs2274407 CA, mean (SD)): 3.96 (6.67) %
- Ratio 20(S)-PPD/CK Cmax/D (ABCC4 rs2274407 CA, mean (SD)): 1.04 (1.40) %
- 20(S)-PPD AUClast/D (ABCC4 rs2274407 CC, mean (SD)): 0.87 (0.83)
- 20(S)-PPD Cmax/D (ABCC4 rs2274407 CC, mean (SD)): 0.03 (0.03)
- Ratio 20(S)-PPD/CK AUClast/D (ABCC4 rs2274407 CC, mean (SD)): 4.39 (6.18) %
- Ratio 20(S)-PPD/CK Cmax/D (ABCC4 rs2274407 CC, mean (SD)): 1.18 (1.84) %
- 20(S)-PPD AUClast/D (ABCC4 rs4148546 AA, mean (SD)): 1.01 (0.97)
- 20(S)-PPD Cmax/D (ABCC4 rs4148546 AA, mean (SD)): 0.03 (0.03)
- Ratio 20(S)-PPD/CK AUClast/D (ABCC4 rs4148546 AA, mean (SD)): 6.66 (9.45) %
- Ratio 20(S)-PPD/CK Cmax/D (ABCC4 rs4148546 AA, mean (SD)): 1.37 (1.86) %
- 20(S)-PPD AUClast/D (ABCC4 rs4148546 GA, mean (SD)): 0.87 (0.75)
- 20(S)-PPD Cmax/D (ABCC4 rs4148546 GA, mean (SD)): 0.03 (0.03)
- Ratio 20(S)-PPD/CK AUClast/D (ABCC4 rs4148546 GA, mean (SD)): 4.17 (4.77) %
- Ratio 20(S)-PPD/CK Cmax/D (ABCC4 rs4148546 GA, mean (SD)): 1.32 (1.94) %
- 20(S)-PPD AUClast/D (ABCC4 rs4148546 GG, mean (SD)): 0.47 (0.46)
- 20(S)-PPD Cmax/D (ABCC4 rs4148546 GG, mean (SD)): 0.02 (0.02)
- Ratio 20(S)-PPD/CK AUClast/D (ABCC4 rs4148546 GG, mean (SD)): 1.34 (1.47) %
- Ratio 20(S)-PPD/CK Cmax/D (ABCC4 rs4148546 GG, mean (SD)): 0.41 (0.46) %
- 20(S)-PPD AUClast/D [3]: 0.78 (0.79)
- 20(S)-PPD Cmax/D [3]: 0.03 (0.03)
- Ratio 20(S)-PPD/CK AUClast/D [3]: 4.17 (5.11) %
- Ratio 20(S)-PPD/CK Cmax/D [3]: 1.26 (1.98) %
- 20(S)-PPD AUClast/D [4]: 2.05 (1.51)
- 20(S)-PPD Cmax/D [4]: 0.06 (0.04)
- Ratio 20(S)-PPD/CK AUClast/D [4]: 12.95 (15.83) %
- Ratio 20(S)-PPD/CK Cmax/D [4]: 2.56 (3.02) %
- 20(S)-PPD AUClast/D (ABCG2 rs2054576 GA, mean (SD)): 0.73 (0.53)
- 20(S)-PPD Cmax/D (ABCG2 rs2054576 GA, mean (SD)): 0.03 (0.02)
- Ratio 20(S)-PPD/CK AUClast/D (ABCG2 rs2054576 GA, mean (SD)): 3.30 (5.27) %
- Ratio 20(S)-PPD/CK Cmax/D (ABCG2 rs2054576 GA, mean (SD)): 0.83 (1.11) %
- 20(S)-PPD AUClast/D (ABCG2 rs2231142 GG, mean (SD)): 0.62 (0.53)
- 20(S)-PPD Cmax/D (ABCG2 rs2231142 GG, mean (SD)): 0.02 (0.02)
- Ratio 20(S)-PPD/CK AUClast/D (ABCG2 rs2231142 GG, mean (SD)): 2.95 (3.04) %
- Ratio 20(S)-PPD/CK Cmax/D (ABCG2 rs2231142 GG, mean (SD)): 0.78 (0.71) %
- 20(S)-PPD AUClast/D (ABCG2 rs2231142 GT, mean (SD)): 0.88 (0.83)
- 20(S)-PPD Cmax/D (ABCG2 rs2231142 GT, mean (SD)): 0.03 (0.04)
- Ratio 20(S)-PPD/CK AUClast/D (ABCG2 rs2231142 GT, mean (SD)): 4.13 (5.64) %
- Ratio 20(S)-PPD/CK Cmax/D (ABCG2 rs2231142 GT, mean (SD)): 1.45 (2.39) %
- 20(S)-PPD AUClast/D (ABCG2 rs2231142 TT, mean (SD)): 2.05 (1.51)
- 20(S)-PPD Cmax/D (ABCG2 rs2231142 TT, mean (SD)): 0.06 (0.04)
- Ratio 20(S)-PPD/CK AUClast/D (ABCG2 rs2231142 TT, mean (SD)): 12.95 (15.83) %
- Ratio 20(S)-PPD/CK Cmax/D (ABCG2 rs2231142 TT, mean (SD)): 2.56 (3.02) %
- 20(S)-PPD AUClast/D (ABCG2 rs2231148 AA, mean (SD)): 0.68 (0.31)
- 20(S)-PPD Cmax/D (ABCG2 rs2231148 AA, mean (SD)): 0.03 (0.01)
- Ratio 20(S)-PPD/CK AUClast/D (ABCG2 rs2231148 AA, mean (SD)): 3.01 (2.32) %
- Ratio 20(S)-PPD/CK Cmax/D (ABCG2 rs2231148 AA, mean (SD)): 0.84 (0.60) %
- 20(S)-PPD AUClast/D (ABCG2 rs2231148 AT, mean (SD)): 0.93 (0.97)
- 20(S)-PPD Cmax/D (ABCG2 rs2231148 AT, mean (SD)): 0.03 (0.04)
- Ratio 20(S)-PPD/CK AUClast/D (ABCG2 rs2231148 AT, mean (SD)): 4.06 (6.40) %
- Ratio 20(S)-PPD/CK Cmax/D (ABCG2 rs2231148 AT, mean (SD)): 1.42 (2.72) %
- 20(S)-PPD AUClast/D (ABCG2 rs2231148 TT, mean (SD)): 0.80 (0.80)
- 20(S)-PPD Cmax/D (ABCG2 rs2231148 TT, mean (SD)): 0.03 (0.02)
- Ratio 20(S)-PPD/CK AUClast/D (ABCG2 rs2231148 TT, mean (SD)): 4.75 (7.36) %
- Ratio 20(S)-PPD/CK Cmax/D (ABCG2 rs2231148 TT, mean (SD)): 1.11 (1.45) %
- 20(S)-PPD AUClast/D (ABCG2 rs2725248 AA, mean (SD)): 0.69 (0.78)
- 20(S)-PPD Cmax/D (ABCG2 rs2725248 AA, mean (SD)): 0.02 (0.03)
- Ratio 20(S)-PPD/CK AUClast/D (ABCG2 rs2725248 AA, mean (SD)): 3.94 (7.05) %
- Ratio 20(S)-PPD/CK Cmax/D (ABCG2 rs2725248 AA, mean (SD)): 0.92 (1.40) %
- 20(S)-PPD AUClast/D (ABCG2 rs2725248 CA, mean (SD)): 1.05 (0.79)
- 20(S)-PPD Cmax/D (ABCG2 rs2725248 CA, mean (SD)): 0.04 (0.03)
- Ratio 20(S)-PPD/CK AUClast/D (ABCG2 rs2725248 CA, mean (SD)): 4.84 (5.49) %
- Ratio 20(S)-PPD/CK Cmax/D (ABCG2 rs2725248 CA, mean (SD)): 1.53 (2.29) %
- 20(S)-PPD AUClast/D (ABCG2 rs2725248 CC, mean (SD)): 0.96 (1.03)
- 20(S)-PPD Cmax/D (ABCG2 rs2725248 CC, mean (SD)): 0.03 (0.03)
- Ratio 20(S)-PPD/CK AUClast/D (ABCG2 rs2725248 CC, mean (SD)): 3.24 (3.92) %
SMILES: CC(C)=CCC[C@](C)(O)[C@H]1CC[C@]2(C)[C@@H]1[C@H](O)C[C@@H]1[C@@]3(C)CC[C@H](O)C(C)(C)[C@@H]3CC[C@]12C [20(S)-PPD, 20(S)-protopanaxadiol]
